Data reported in ChEMBL document CHEMBL1155348, “Synthesis and antiviral activity of beta-carboline derivatives bearing a substituted carbohydrazide at C-3 against poliovirus and herpes simplex virus (HSV-1)” (Eur J Med Chem, 2009).
The source made the active and inactive calls. No cut-off for these calls is given here.

Columns and labels:
Enterovirus C [1] = test: Antiviral activity against Poliovirus infected in african green monkey Vero cells by SRB assay; format: functional, organism-based
Outline: (§1)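 Screening: Vero monolayers, infected or uninfected, were treated with a range of compound concentrations. Antiviral activity was read by sulforhodamine B (SRB) staining, and EC50 was taken as the concentration giving 50% efficacy.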

Human alphaherpesvirus 1 [2] = test: Antiviral activity against HSV1 infected in african green monkey Vero cells by SRB assay; format: functional, organism-based; conditions: Human alphaherpesvirus 1, Vero; outline: as §1
[3] = Cytotoxicity against african green monkey Vero cells after 72 hrs by SRB assay; format: cell-based; conditions: chlorocebus sabaeus
Outline: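 Uninfected Vero cells were exposed to compound for 72 h and viability was measured by SRB assay. CC50 is the concentration giving 50% cytotoxicity.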

[4] = Selectivity index, ratio of CC50 for african green monkey Vero cells to EC50 in HSV1
Outline: (§2)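 SI was derived from the SRB-based CC50 in Vero cells and the SRB-based EC50 against each virus.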

[5] = Selectivity index, ratio of CC50 for african green monkey Vero cells to EC50 in Poliovirus; format: toxicity, cell-based; conditions: read-out: Ratio CC50/EC50; outline: as §2
Enterovirus C [6] = test: Antiviral activity against Poliovirus infected in 1 hr compound pretreated african green monkey Vero cells assessed as reduction of plaque formation at 0.825 uM measured after 48 to 72 hrs by virus yield inhibition assay; format: functional; design: scale not given: the % may be the effect or the level left
Outline: (§3)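 Compound was dissolved in DMSO, diluted in serum-free DMEM and added to PBS-washed Vero monolayers for 1 h at 37 °C in 5% CO2. Unbound compound was removed and cells were washed and then infected for 1 h. Unadsorbed virus was removed, and cells were washed and overlaid with DMEM plus 0.5% carboxymethylcellulose. After 48 or 72 h, cells were fixed with formaldehyde, stained with crystal violet and plaques counted.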

Enterovirus C [7] = test: Antiviral activity against Poliovirus infected in 1 hr compound pretreated african green monkey Vero cells assessed as reduction of plaque formation at 1.65 uM measured after 48 to 72 hrs by virus yield inhibition assay; format: functional; design: scale not given: the % may be the effect or the level left; outline: as §3
Enterovirus C [8] = test: Antiviral activity against Poliovirus infected in 1 hr compound pretreated african green monkey Vero cells assessed as reduction of plaque formation at 3.3 uM measured after 48 to 72 hrs by virus yield inhibition assay; format: functional; design: scale not given: the % may be the effect or the level left; outline: as §3
Enterovirus C [9] = test: Antiviral activity against Poliovirus infected in 1 hr compound pretreated african green monkey Vero cells assessed as reduction of plaque formation at 6.6 uM measured after 48 to 72 hrs by virus yield inhibition assay; format: functional; design: scale not given: the % may be the effect or the level left; outline: as §3
Enterovirus C [10] = test: Antiviral activity against Poliovirus infected in african green monkey Vero cells assessed as reduction of plaque formation at 0.825 uM treated during viral infection measured after 48 to 72 hrs by virus yield inhibition assay; format: functional; design: scale not given: the % may be the effect or the level left
Outline: (§4)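 Compound was diluted from DMSO into serum-free DMEM and added together with virus to PBS-washed Vero monolayers for 1 h at 37 °C in 5% CO2. Unadsorbed virus was removed, and cells were washed with PBS and overlaid with DMEM plus 0.5% carboxymethylcellulose. After 48 or 72 h, cells were fixed with 10% formaldehyde, stained with 0.5% crystal violet and plaques counted.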

Enterovirus C [11] = test: Antiviral activity against Poliovirus infected in african green monkey Vero cells assessed as reduction of plaque formation at 1.65 uM treated during viral infection measured after 48 to 72 hrs by virus yield inhibition assay; format: functional; design: scale not given: the % may be the effect or the level left; outline: as §4
Enterovirus C [12] = test: Antiviral activity against Poliovirus infected in african green monkey Vero cells assessed as reduction of plaque formation at 3.3 uM treated during viral infection measured after 48 to 72 hrs by virus yield inhibition assay; format: functional; design: scale not given: the % may be the effect or the level left; outline: as §4
Enterovirus C [13] = test: Antiviral activity against Poliovirus infected in african green monkey Vero cells assessed as reduction of plaque formation at 6.6 uM treated during viral infection measured after 48 to 72 hrs by virus yield inhibition assay; format: functional; design: scale not given: the % may be the effect or the level left; outline: as §4
Enterovirus C [14] = test: Antiviral activity against Poliovirus infected in african green monkey Vero cells assessed as reduction of plaque formation at 0.825 uM treated 1 hr after viral infection measured after 48 to 72 hrs by virus yield inhibition assay; format: functional; design: scale not given: the % may be the effect or the level left
Outline: (§5)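 PBS-washed Vero monolayers were infected for 1 h. Unadsorbed virus was removed, cells were washed, and compound was then added at various concentrations in DMEM with 0.5% carboxymethylcellulose. After 48 or 72 h at 37 °C, cells were fixed with 10% formaldehyde, stained with 0.5% crystal violet and plaques counted.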

Enterovirus C [15] = test: Antiviral activity against Poliovirus infected in african green monkey Vero cells assessed as reduction of plaque formation at 1.65 uM treated 1 hr after viral infection measured after 48 to 72 hrs by virus yield inhibition assay; format: functional; design: scale not given: the % may be the effect or the level left; outline: as §5
Enterovirus C [16] = test: Antiviral activity against Poliovirus infected in african green monkey Vero cells assessed as reduction of plaque formation at 3.3 uM treated 1 hr after viral infection measured after 48 to 72 hrs by virus yield inhibition assay; format: functional; design: scale not given: the % may be the effect or the level left; outline: as §5
Enterovirus C [17] = test: Antiviral activity against Poliovirus infected in african green monkey Vero cells assessed as reduction of plaque formation at 6.6 uM treated 1 hr after viral infection measured after 48 to 72 hrs by virus yield inhibition assay; format: functional; design: scale not given: the % may be the effect or the level left; outline: as §5
Enterovirus C [18] = test: Antiviral activity against 1 hr compound pretreated Poliovirus infected in african green monkey Vero cells assessed as reduction of plaque formation at 0.825 uM after 48 to 72 hrs by virus yield inhibition assay; format: functional; design: scale not given: the % may be the effect or the level left
Enterovirus C [19] = test: Antiviral activity against 1 hr compound pretreated Poliovirus infected in african green monkey Vero cells assessed as reduction of plaque formation at 1.65 uM after 48 to 72 hrs by virus yield inhibition assay; format: functional; design: scale not given: the % may be the effect or the level left
Enterovirus C [20] = test: Antiviral activity against 1 hr compound pretreated Poliovirus infected in african green monkey Vero cells assessed as reduction of plaque formation at 3.3 uM after 48 to 72 hrs by virus yield inhibition assay; format: functional; design: scale not given: the % may be the effect or the level left
Enterovirus C [21] = test: Antiviral activity against 1 hr compound pretreated Poliovirus infected in african green monkey Vero cells assessed as reduction of plaque formation at 6.6 uM after 48 to 72 hrs by virus yield inhibition assay; format: functional; design: scale not given: the % may be the effect or the level left
Human alphaherpesvirus 1 [22] = test: Antiviral activity against 1 hr compound pretreated HSV1 infected in african green monkey Vero cells assessed as inhibition of viral replication measured after 48 to 72 hrs; format: functional, organism-based
Outline: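 HSV-1 was mixed with compound for 1 h before being added to Vero cells. The mixture infected the cells for 1 h at 37 °C in 5% CO2. The monolayer was washed with PBS and overlaid with DMEM containing carboxymethylcellulose. After 48 or 72 h at 37 °C, cells were fixed with 10% formaldehyde and stained with 0.5% crystal violet, and plaques were counted.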

Row | SMILES | EC50 (Enterovirus C [1]) | EC50 (Human alphaherpesvirus 1 [2]) | CC50 at 72 h [3] | Ratio CC50/EC50 [4] | also measured
1 | COc1ccc(-c2nc(C(=O)N/N=C/c3ccccc3)cc3c2[nH]c2ccccc23)cc1 | > 100 µM | > 100 µM |  |  | 
2 | COc1ccc(/C=N/NC(=O)c2cc3c([nH]c4ccccc43)c(-c3cccc([N+](=O)[O-])c3)n2)cc1 | > 100 µM | > 100 µM |  |  | 
3 | COc1ccc(-c2nc(C(=O)N/N=C/c3ccc(N(C)C)cc3)cc3c2[nH]c2ccccc23)cc1 | > 100 µM | > 100 µM |  |  | 
4 | COc1ccc(/C=N/NC(=O)c2cc3c([nH]c4ccccc43)c(-c3ccc(O)cc3)n2)cc1 | > 100 µM | 22.9 µM | 803 µM | 35 | 
5 | O=C(N/N=C/c1ccc([N+](=O)[O-])cc1)c1cc2c([nH]c3ccccc32)c(-c2ccc(O)cc2)n1 | > 100 µM | 86.5 µM | 200 µM | 2.3 | 
6 | O=C(N/N=C/c1ccccc1)c1cc2c([nH]c3ccccc32)c(-c2ccc([N+](=O)[O-])cc2)n1 | > 100 µM | > 100 µM |  |  | 
7 | CN(C)c1ccc(/C=N/NC(=O)c2cc3c([nH]c4ccccc43)c(-c3ccc(O)cc3)n2)cc1 | 2.67 µM | > 100 µM | 900 µM |  | selectivity ratio [5]: 337; Activity (Enterovirus C [6]): 0%; Activity (Enterovirus C [7]): 0%; Activity (Enterovirus C [8]): 0%; Activity (Enterovirus C [9]): 0%; Activity (Enterovirus C [10]): 0%; Activity (Enterovirus C [11]): 0%; Activity (Enterovirus C [12]): 0%; Activity (Enterovirus C [13]): 0%; Activity (Enterovirus C [14]): 0%; Activity (Enterovirus C [15]): 32%; Activity (Enterovirus C [16]): 66.3%; Activity (Enterovirus C [17]): 88.3%; Activity (Enterovirus C [18]): 0%; Activity (Enterovirus C [19]): 0%; Activity (Enterovirus C [20]): 0%; Activity (Enterovirus C [21]): 0%
8 | CN(C)c1ccc(/C=N/NC(=O)c2cc3c([nH]c4ccccc43)c(-c3ccc([N+](=O)[O-])cc3)n2)cc1 | > 100 µM | > 100 µM |  |  | 
9 | COc1ccc(-c2nc(C(=O)N/N=C/c3ccc([N+](=O)[O-])cc3)cc3c2[nH]c2ccccc23)cc1 | > 100 µM | > 100 µM |  |  | 
10 | O=C(N/N=C/c1ccccc1)c1cc2c([nH]c3ccccc32)c(-c2ccc(O)cc2)n1 | 1.03 µM | > 100 µM | 1240 µM |  | selectivity ratio [5]: 1200
11 | O=C(N/N=C/c1ccccc1Cl)c1cc2c([nH]c3ccccc32)c(-c2ccc(O)cc2)n1 | > 100 µM | 41.2 µM | 29.8 µM | 0.7 | 
12 | O=C(N/N=C/c1ccccc1)c1cc2c([nH]c3ccccc32)c(-c2ccccc2)n1 | 1.95 µM | > 100 µM | 777 µM |  | selectivity ratio [5]: 398
13 | O=C(N/N=C/c1ccccc1Cl)c1cc2c([nH]c3ccccc32)c(-c2ccccc2)n1 | > 100 µM | > 100 µM |  |  | 
14 | COc1ccc(/C=N/NC(=O)c2cc3c([nH]c4ccccc43)c(-c3ccccc3)n2)cc1 | 0.87 µM | 0.47 µM | 1150 µM | 2446.8 | selectivity ratio [5]: 1320; Activity (Human alphaherpesvirus 1 [22]): inactive
15 | COc1ccc(/C=N/NC(=O)c2cc3c([nH]c4ccccc43)c(-c3ccc(OC)cc3)n2)cc1 | > 100 µM | > 100 µM |  |  | 
16 | CN(C)c1ccc(/C=N/NC(=O)c2cc3c([nH]c4ccccc43)c(-c3ccccc3)n2)cc1 | 0.87 µM | 1.85 µM | 1160 µM | 629.5 | selectivity ratio [5]: 1340
17 | O=C(N/N=C/c1ccc([N+](=O)[O-])cc1)c1cc2c([nH]c3ccccc32)c(-c2ccccc2)n1 | > 100 µM | > 100 µM |  |  | 
18 | CN(C)c1ccc(/C=N/NC(=O)c2cc3c([nH]c4ccccc43)c(-c3cccc([N+](=O)[O-])c3)n2)cc1 | > 100 µM | 73.2 µM | 1050 µM | 14.3 | 
19 | COc1ccc(/C=N/NC(=O)c2cc3c([nH]c4ccccc43)c(-c3ccc([N+](=O)[O-])cc3)n2)cc1 | > 100 µM | > 100 µM |  |  | 
